Experimental data published in ChEMBL document CHEMBL1949546, “Pyrazoloquinolines as PDE10A inhibitors: discovery of a tool compound” (Bioorg Med Chem Lett, 2012).

What was measured:
[1] = AUC (0 to 6 hrs) in monkey at 3 mg/kg, po; format: ADME, organism-based, Macaca mulatta; parameters: time < 6 hr, dose 3 mg/kg, route oral; details: rhesus monkey, plasma
[2] = Drug uptake in rat brain after 6 hrs; format: ADME, tissue-based; details: read-out: Drug uptake
In short: (§1)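 Animals were sacrificed at 6 h for ex vivo measurement of plasma concentration (nM) and brain level (ng/g), from which the brain to plasma ratio was derived.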

[3] = Clearance in monkey hepatocytes assessed per million cells; format: ADME, cell-based, Macaca mulatta, Hepatocyte; details: rhesus monkey, read-out: CLH
[4] = Clearance in human hepatocytes assessed per million cells; format: ADME, cell-based, Hepatocyte; details: read-out: CLH
[5] = AUC (0 to 6 hrs) in rat at 10 mg/kg, po; format: ADME, organism-based; parameters: time < 6 hr, dose 10 mg/kg, route oral; details: plasma
[6] = Plasma concentration in rat after 6 hrs; format: ADME; in short: as §1
[7] = Ratio of drug level in brain to plasma of rat after 6 hrs; format: ADME; details: read-out: BPR; in short: as §1
[8] = Clearance in rat hepatocytes assessed per million cells; format: ADME, cell-based, Hepatocyte; details: read-out: CLH
[9] = Clearance in dog hepatocytes assessed per million cells; format: ADME, cell-based, Canis lupus familiaris, Hepatocyte; details: read-out: CLH
[10] = Half life in monkey at 3 mg/kg, po; format: ADME, organism-based, Macaca mulatta; parameters: dose 3 mg/kg, route oral; details: rhesus monkey, in vivo

**Q.** What does the source list for `Cc1ncc(C(O)c2c3cc(Cl)cc(C)c3nc3[nH]nc(C)c23)cn1` (racemic)?
**A.** AUC(0-t) at 6 h [1]: 11.5 µM·h; concentration at 6 h [2]: < 14 ng/g; hepatocyte CLint [3]: 8 µL/min/1e6 cells; hepatocyte CLint [4]: 2 µL/min/1e6 cells; AUC(0-t) at 6 h [5]: 4.29 µM·h; concentration at 6 h [6]: 220 nM; Kp at 6 h [7]: < 0.18; hepatocyte CLint [8]: 11 µL/min/1e6 cells; hepatocyte CLint [9]: 7 µL/min/1e6 cells; half-life [10]: 7.1 h

**Q.** For `COc1cc(C)c2nc3[nH]nc(C)c3c(C(O)c3cccnc3)c2c1` (racemic), which hepatocyte CLint [3] is on record?
**A.** Its hepatocyte CLint is 67 µL/min/1e6 cells.

**Q.** Which hepatocyte CLint [3] does the source give for `COc1cc(C)c2nc3[nH]nc(C)c3c(C(C)(O)c3ccncc3)c2c1` (racemic) here?
**A.** Its hepatocyte CLint is 66 µL/min/1e6 cells.

**Q.** Which results are given for `Cc1cc(Cl)cc2c(C(O)c3cccnc3)c3c(C)n[nH]c3nc12` (racemic)?
**A.** concentration at 6 h [2]: 115 ng/g; hepatocyte CLint [3]: 46 µL/min/1e6 cells; hepatocyte CLint [4]: 5 µL/min/1e6 cells; AUC(0-t) at 6 h [5]: 11 µM·h; concentration at 6 h [6]: 810 nM; Kp at 6 h [7]: 1.5; hepatocyte CLint [8]: 26 µL/min/1e6 cells

**Q.** Which hepatocyte CLint [3] does the source give for `COc1cc(C)c2nc3[nH]nc(C)c3c(C(=O)c3ccncc3)c2c1` here?
**A.** Its hepatocyte CLint is 66 µL/min/1e6 cells.

**Q.** Which hepatocyte CLint [3] does the source give for `COc1cc(C)c2nc3[nH]nc(C)c3c(C(C#N)c3ccccc3)c2c1` (racemic) here?
**A.** The hepatocyte CLint was 64 µL/min/1e6 cells.

**Q.** Which results are given for `COc1cc(C)c2nc3[nH]nc(C)c3c(CN3CCCOCC3)c2c1`?
**A.** hepatocyte CLint [4]: 8 µL/min/1e6 cells; AUC(0-t) at 6 h [5]: 3.76 µM·h; hepatocyte CLint [8]: < 1 µL/min/1e6 cells

**Q.** With `COc1ccc(C(O)c2c3cc(OC)cc(C)c3nc3[nH]nc(C)c23)cc1` (racemic) as the compound, how does the hepatocyte CLint [3] read?
**A.** Its hepatocyte CLint is 60 µL/min/1e6 cells.

**Q.** Which hepatocyte CLint [3] does the source give for `Cc1cc(Cl)cc2c(C(O)c3ccnc(F)c3)c3c(C)n[nH]c3nc12` (racemic) here?
**A.** Its hepatocyte CLint is 37 µL/min/1e6 cells.

**Q.** For `COc1cc(C)c2nc3[nH]nc(C)c3c(C(O)c3cncn3C)c2c1` (racemic), which hepatocyte CLint [3] is on record?
**A.** The hepatocyte CLint was 22 µL/min/1e6 cells.

**Q.** Which hepatocyte CLint [3] does the source give for `COc1cc(C)c2nc3[nH]nc(C)c3c(C(O)c3ncco3)c2c1` (racemic) here?
**A.** The hepatocyte CLint was 63 µL/min/1e6 cells.

**Q.** For `COc1cc(C)c2nc3[nH]nc(C)c3c(C(F)c3ccncc3)c2c1` (single isomer, unassigned; (-)), which hepatocyte CLint [3] is on record?
**A.** The hepatocyte CLint was 62 µL/min/1e6 cells.

**Q.** For `COc1cc(C)c2nc3[nH]nc(C)c3c(C(O)c3ccncc3)c2c1` (single isomer, unassigned; (+)), which hepatocyte CLint [3] is on record?
**A.** The hepatocyte CLint was 66 µL/min/1e6 cells.

**Q.** Which hepatocyte CLint [3] does the source give for `COc1cc(C)c2nc3[nH]nc(C)c3c(C(O)c3ccc(F)cc3)c2c1` (racemic) here?
**A.** The hepatocyte CLint was 63 µL/min/1e6 cells.

**Q.** For `COc1cc(C)c2nc3[nH]nc(C)c3c(C(O)c3ccnc(F)c3)c2c1` (racemic), which hepatocyte CLint [3] is on record?
**A.** Its hepatocyte CLint is 66 µL/min/1e6 cells.

**Q.** Which hepatocyte CLint [3] does the source give for `Cc1cc(Cl)cc2c(C(O)c3ccncc3)c3c(C)n[nH]c3nc12` (racemic) here?
**A.** The hepatocyte CLint was 25 µL/min/1e6 cells.
